An excerpt weighted towards active compounds, which were near 1.3% of everything screened.
MEX-5 binding: MEX-5 zinc finger RNA-binding disruptors – biochemical, C. elegans, fluorescence polarization, MLPCN library, primary screen | Zinc finger protein mex-5 (Caenorhabditis elegans), Q9XUB2 | hit rate 0.38% among 300,000 | MEX-5/FITC-TCR2 RNA binding; hits give low values | activity score (negative = inhibition of binding), % at 10 µM;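 active = inhibition past about -25% in most replicates, and total fluorescence under double the plate's negative control median, limit read from the data; inconclusive = replicates evenly split on the limit, or fluorescence at least double controls; inactive = too little inhibition in most replicates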;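 also: 0% = DMSO and -100% = 5 µM competing unlabeled TCR2 RNA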
EBV gp42 inh: Epstein-Barr virus gp42 inhibitors, primary screen, biochemical, uHTS, fluorescence polarization; Glycoprotein 42 (Epstein-Barr virus (strain AG876)), Q1HVG2; hit rate 0.42% among 220,000; inhibition, % (tested at 21.74 µM); Fluorescence polarization binding assay, mP read-out; AID 1085, 2008; in the data active = inhibition above about 50%
C-LANA FP: inhibitors of KSHV C-LANA binding to DNA, primary screen, biochemical, fluorescence polarization, FAM-LBS DNA, MBP-C-LANA, single point; Kaposi's sarcoma herpesvirus LANA C-terminal domain (residues 932-1162) DNA binding; inhibition, % at 9 µM; hit rate 0.078% among 340,000; AID 504423, 2011;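 active = highest replicate inhibition at or above 60% at 9 µM, even if other replicates fall short; inactive = all replicates below 60% inhibition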;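 also: 0% = neutral control wells and 100% = 4 µM acridine orange control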
T cell modulator: modulators of CD8 T cell-vesicle binding, primary screen, mouse 2C CD8+ T cells, flow cytometry; 2C CD8+ T cell-vesicle binding; hits give low values; response (vesicle binding), % at 7 µM; hit rate 0.068% among 330,000; AID 2052, 2009;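 active = response, share of CD8 T cells binding vesicles, and their 90th percentile fluorescence all below set limits, cut at about 80% in these data, passing the limit was not always enough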;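 also: values below 100% mean blocked vesicle binding to the CD8+ T cells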
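incubation = binding step 1.5 h, 37 °C, antibody labelling 20 min, ice | test system = 2C mouse CD8+ T cells | read-out basis = percent CD8+ FL2 mean versus row control | controls = Peptide-free naked vesicles (low) and QL9 vesicles with 0.7% DMSO vehicle (high) | detection = flow cytometry of vesicle-bound cells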
Keap1-Nrf2 PPI: Keap1-Nrf2 protein-protein interaction inhibitors, primary screen, biochemical, fluorescence polarization, single point. Kelch-like ECH-associated protein 1 (Homo sapiens), Q14145. hit rate 0.15% among 340,000. AID 504523, 2011. Keap1 Kelch-Nrf2 peptide fluorescence polarization, 1536-well. inhibition, % at 9.4 µM; in the data active = inhibition above about 12%; inconclusive = no clear call, values can overlap the other calls; inactive = below about 7.3%;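 also: human Keap1 Kelch domain with fluorescein labeled Nrf2 9mer peptide probe; 0% = neutral control wells and 100% = peptide positive control; higher means more block of Keap1 binding to Nrf2 peptide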
Target sequence (Q14145 whole entry, looked up, the tested form may be a part): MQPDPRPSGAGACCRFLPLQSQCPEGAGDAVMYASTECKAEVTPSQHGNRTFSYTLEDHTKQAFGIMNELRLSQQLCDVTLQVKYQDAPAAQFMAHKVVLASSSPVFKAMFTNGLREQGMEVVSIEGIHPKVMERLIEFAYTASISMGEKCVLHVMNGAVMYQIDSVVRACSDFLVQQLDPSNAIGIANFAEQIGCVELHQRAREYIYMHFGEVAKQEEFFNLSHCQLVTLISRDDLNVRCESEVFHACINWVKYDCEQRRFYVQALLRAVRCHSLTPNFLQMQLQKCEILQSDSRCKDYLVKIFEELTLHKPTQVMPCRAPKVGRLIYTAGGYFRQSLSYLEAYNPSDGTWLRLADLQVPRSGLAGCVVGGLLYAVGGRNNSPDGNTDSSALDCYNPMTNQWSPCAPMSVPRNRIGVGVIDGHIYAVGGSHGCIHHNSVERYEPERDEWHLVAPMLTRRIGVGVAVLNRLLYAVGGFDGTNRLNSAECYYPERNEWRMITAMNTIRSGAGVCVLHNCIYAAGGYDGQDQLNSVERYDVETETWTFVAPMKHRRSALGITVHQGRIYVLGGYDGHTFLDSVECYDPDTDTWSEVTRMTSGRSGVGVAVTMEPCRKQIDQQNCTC
GRK2 aptamer HTS: compounds blocking aptamer binding on GRK2 – biochemical, human GRK2, bead flow cytometry, HTS, primary screen. Beta-adrenergic receptor kinase 1 (Homo sapiens), P25098. FAM-aptamer displacement from GRK2. inhibition of aptamer binding, % at 10 µM. hit rate 0.59% among 330,000. AID 488847, 2010;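 active = inhibition of aptamer binding above 40%, roughly 3 SD of noise, on plates passing a quality check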;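 also: median bead fluorescence of bound FAM aptamer so fluorescent compounds give negative values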
* marks the source's active call; other numbers are inactive results; u = inconclusive; x = no result shown; ! = not active in a repeat.

SMILES	MEX-5 binding	EBV gp42 inh	C-LANA FP	T cell modulator	Keap1-Nrf2 PPI	GRK2 aptamer HTS
CCc1nnc(NS(=O)(=O)c2ccc(N=Cc3c(O)n(-c4ccc(Cl)cc4)c(=O)[nH]c3=O)cc2)s1	-28*	4	-6	187	-12	6
COc1ccc(CN2C(=O)NC(=O)/C(=C\c3ccco3)C2=O)cc1	-46*	-11	30	476	-10	38
CCn1c(O)c(C=Nc2ccc(N3CCOCC3)cc2)c(=O)n(CC)c1=S	u	177*	5	374	-6	3
Cc1ccccc1-n1c(O)c(C=Nc2ccc3c(c2)OCO3)c(=O)[nH]c1=O	-1	-13	1	317	-2	0
Cc1ccc(N2C(=O)/C(=C/c3ccc(CN(CCC#N)S(C)(=O)=O)o3)C(=O)NC2=S)cc1	-50*	-33	16	487	0	7
O=C1NC(=O)N(Cc2ccco2)C(=O)/C1=C/c1ccc(-c2cccc([N+](=O)[O-])c2)o1	-2	91*	7	98	2	23
CN1C(=O)C(=Cc2ccc(N3CCCCCC3)cc2)C(=O)N(C)C1=O	0	84*	3	131	-1	x
Clc1ccccc1CN1CCN(c2cccc3[nH]ccc23)CC1	1	-7	0	160	0	1
CCN(CC)c1ccc(N=Cc2c(O)n(Cc3ccccc3)c(=O)[nH]c2=O)cc1	-29*!	-8	2	367	4	0
O=c1[nH]c(=O)n(Cc2ccccc2Cl)c(O)c1/C=C1/C=CC=N1	-10	58*	1	118	-1	3
Nc1cc2nc3ccccc3nc2cc1N	u	179*	13	270	3	x
O=c1[nH]c(=S)n(-c2ccc(Cl)cc2)c(O)c1C=Nc1ccc(N2CCOCC2)cc1	-41*	45	2	368	0	3
COc1ccc(/C=C2/C(=O)NC(=O)N(c3ccccc3)C2=O)cc1CN1C(=O)c2ccccc2C1=O	-5	-4	2	92	-6	1
CC1CCCN(c2ccc(C(=O)N3CCC4(CC3)OCCO4)cc2[N+](=O)[O-])C1 (stereo not given)	0	-3	-1	244	-2	0
CN(C)[C@@H]1C(=O)C(C(N)=O)=C(O)[C@@]2(O)C(=O)C3=C(O)c4c(O)cccc4[C@@](C)(O)[C@H]3[C@H](O)[C@@H]12	-84*	4	124*	401	-2	57*!
C[C@]12CCC3C(CCC4=C/C(=N/OCC(=O)NC(CCC(=O)O)C(=O)O)CC[C@@]43C)C1CCC2O (stereo not given in full)	1	x	0	276	-3	0
NC(Cc1cc(O)c(O)cc1O)C(=O)O (stereo not given)	x	x	x	330	x	71*
O=C1NC(=S)NC(=O)C1=Cc1ccc2c(c1)CCN2CCCCl	-1	71*	x	793	x	7
Cc1ccccc1N1C(=O)NC(=O)/C(=C\c2ccc3c(c2)CCCN3Cc2ccccc2)C1=O	1	171*	1	0	-11	0
Cc1cc(/C=C2\C(=O)NC(=O)N(c3cccc(Br)c3)C2=O)c(C)n1C	-28*	111*	3	333	5	0
CN1CCN(c2ccc(C(F)(F)F)cc2N)CC1	-2	-7	0	623	-4	2
CCOC(=O)C1CCCN(c2ccc([N+](=O)[O-])c3nonc23)C1 (stereo not given)	u	127*	90*	x	-11	x
O=[N+]([O-])c1cc(S(=O)(=O)c2ccc(O)c([N+](=O)[O-])c2)ccc1O	-36*	-3	16	204	2	21
Cc1cccc(-n2c(/C=C/c3ccccn3)nc3ccccc3c2=O)c1	2	x	1	162	-4	3
[N-]=[N+]=NCCN1CCC(O)CCC1=O (stereo not given)	2	x	0	464	5	0
SMILES	MEX-5 binding	EBV gp42 inh	C-LANA FP	T cell modulator	Keap1-Nrf2 PPI	GRK2 aptamer HTS
CCOc1cccc(N2C(=O)/C(=C/c3ccco3)C(=O)NC2=S)c1	2	x	x	220	0	30
O=C(Cn1c(NCCCl)nc2ccccc21)c1ccc(Br)cc1	1	x	0	690	-5	2
CCN(CC)c1ccc(N=Cc2c(O)n(-c3ccccc3)c(=O)[nH]c2=O)cc1	-18	-45	2	220	-7	100*
CCOP(=O)(OCC)C(NC(=O)C(C)C)C(Cl)(Cl)Cl (stereo not given)	-1	-28	-1	196	-3	3
NCCc1cc(O)c(O)cc1O	x	x	2	x	1	x
O=C1NC(=S)N(c2ccccc2)C(=O)/C1=C/c1ccco1	-93*	x	88*	356	0	43*
N#CC(c1ccccc1)N1CCOCC1 (stereo not given)	-1	-2	-8	412	1	0
COc1ccc(/C=C2/C(=O)N(Cc3ccco3)C(=O)N(C(C)C)C2=O)cc1	11	-36	24	537	-30	8
COC(=O)[C@@]1(C#N)[C@@H]2C=CC(C(C)=O)=CN2[C@@H](C(N)=O)[C@@H]1c1ccc(F)cc1	-57*	119*	3	266	3	0
COc1ccc(CN2C(=O)NC(=O)/C(=C\c3cc(OC)c(OC)c(OC)c3)C2=O)cc1	-4	-10	0	196	-4	0
CCOC(=O)[C@]1(C#N)[C@@H]2C=CC(C(N)=O)=CN2[C@@H](C(N)=O)[C@@H]1c1ccc(F)cc1	-6	12	0	95	-4	0
CCn1c(O)c(C=Nc2ccc(N3CCOCC3)c(Br)c2)c(=O)n(CC)c1=S	1	-12	18	502	-15	0
COc1ccc(N2C(=O)NC(=O)/C(=C\c3cn(C)c4ccccc34)C2=O)cc1	-39*	x	35	95	4	0
Cc1ccc(/C=C2/Sc3ccc(C(=O)N4CCC5(CC4)OCCO5)cc3NC2=O)cc1	-29*	x	12	700	0	1
Cc1cc(/C=C2/C(=O)NC(=O)N(c3ccc(Br)cc3)C2=O)c(C)n1C	-11	20	3	504	-2	2
O=C1NC(=O)N(Cc2ccc(F)cc2)C(=O)/C1=C\c1ccc(N2CCCC2)cc1	2	-18	0	434	-6	0
O=C(N/N=C/c1c(O)n(Cc2ccccc2)c(=O)[nH]c1=O)c1ccccc1O	-36*	-10	0	222	5	4

Assay outcomes from PubChem BioAssay.
